# According to ChEMBL document CHEMBL1799953, “Backbone cyclic peptide inhibitors of protein kinase B (PKB/Akt)” (J Med Chem, 2011):
# *1 amine or outer side, *2 acyl side, *3 side chain or, on linkers, in order; H or OH if unused. Where a SMILES comes first, the peptide text is derived from it. Bridges are numbered along the chain shown (N, C = ends). [ ]: non-standard residue; d: D form. N(6-aminohexyl)Gly = O=C(CN(CCCCCCN[*:3])[*:1])[*:2]; NGly(3-aminopropyl) = O=C(CN(CCCN[*:3])[*:1])[*:2]; N(2-Aminoethyl)Gly = O=C(CN(CCN[*:3])[*:1])[*:2]; Gly(N-(CH2)6NH2) = NCCCCCCNCC(=O)O; Gly(N-2-aminoethyl) = NCCNCC(=O)O; Cha = N[C@@H](CC1CCCCC1)C(=O)O; Gly(N(CH2)3NH2) = NCCCNCC(=O)O; hLeu = CC(C)CC[C@H](N)C(=O)O; Nva = CCC[C@H](N)C(=O)O; Dap = NC[C@H](N)C(=O)O; CO = O=C([*:1])[*:2]; Nlys = NCCCCNCC(=O)O
# Molecular target: T1, RAC-alpha serine/threonine-protein kinase (Homo sapiens, UniProt P31749)
# Experiment: Inhibition of Akt using RPRTSSF peptide and [gamma32]ATP by cell-free radioactive assay
# Outline: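 Same reaction: HisΔPHPKBEEEFlag (0.005 units), 50 mM Hepes pH 7.4, 0.1 mM EGTA, 0.1% 2-mercaptoethanol, 10 mM magnesium acetate, 3 μM RPRTSSF, 10 μM [γ32P]ATP. Peptide stock concentration determined by UV spectrophotometry; reference peptide run in every assay.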
# T1 sequence (P31749 whole entry): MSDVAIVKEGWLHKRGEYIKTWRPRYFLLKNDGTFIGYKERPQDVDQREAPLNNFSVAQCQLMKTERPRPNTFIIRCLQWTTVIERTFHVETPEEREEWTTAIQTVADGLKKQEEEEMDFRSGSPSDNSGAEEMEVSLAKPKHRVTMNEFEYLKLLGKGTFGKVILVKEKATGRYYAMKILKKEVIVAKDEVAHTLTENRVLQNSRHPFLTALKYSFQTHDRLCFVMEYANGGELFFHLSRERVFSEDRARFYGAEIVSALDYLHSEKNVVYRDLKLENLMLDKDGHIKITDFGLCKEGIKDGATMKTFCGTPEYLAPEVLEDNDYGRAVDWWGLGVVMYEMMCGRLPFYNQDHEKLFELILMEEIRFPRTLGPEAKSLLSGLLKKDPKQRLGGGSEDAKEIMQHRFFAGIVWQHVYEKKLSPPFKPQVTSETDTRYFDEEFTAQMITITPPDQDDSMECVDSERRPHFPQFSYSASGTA
row,IC50 [nM],SMILES
1,2150,CCC[C@H](NC(=O)[C@H](CCCN=C(N)N)NC(=O)[C@H](CCCCN)NC(=O)[C@@H](N)CCCN=C(N)N)C(=O)N[C@@H](Cc1ccc(O)cc1)C(=O)N[C@@H](CN)C(=O)N[C@@H](CCC(C)C)C(N)=O
2,320,CCC[C@H](NC(=O)[C@H](CCCN=C(N)N)NC(=O)CN(CCCN)C(=O)[C@@H](N)CCCN=C(N)N)C(=O)N[C@@H](Cc1ccc(O)cc1)C(=O)N[C@@H](CN)C(=O)N[C@@H](CCC(C)C)C(=O)N(CCN)CC(N)=O (H-R[Gly(N(CH2)3NH2)]R[Nva]Y[Dap][hLeu][Gly(N-2-aminoethyl)]-NH2)
3,282,CCC[C@@H]1NC(=O)[C@H](CCCN=C(N)N)NC(=O)CN(C(=O)[C@@H](N)CCCN=C(N)N)CCNC(=O)NCCCCN(CC(N)=O)C(=O)[C@H](CCC(C)C)NC(=O)[C@H](CN)NC(=O)[C@H](Cc2ccc(O)cc2)NC1=O (H-R[N(2-Aminoethyl)Gly]R[Nva]Y[Dap][hLeu][Nlys]-NH2; linker 2-8 via CO)
4,250,CCC[C@H](NC(=O)[C@H](CCCN=C(N)N)NC(=O)CN(CCN)C(=O)[C@@H](N)CCCN=C(N)N)C(=O)N[C@@H](Cc1ccc(O)cc1)C(=O)N[C@@H](CN)C(=O)N[C@@H](CCC(C)C)C(=O)N(CCCN)CC(N)=O (H-R[Gly(N-2-aminoethyl)]R[Nva]Y[Dap][hLeu][Gly(N(CH2)3NH2)]-NH2)
5,320,CCC[C@H](NC(=O)[C@H](CCCN=C(N)N)NC(=O)CN(CCCCCCN)C(=O)[C@@H](N)CCCN=C(N)N)C(=O)N[C@@H](Cc1ccc(O)cc1)C(=O)N[C@@H](CN)C(=O)N[C@@H](CCC(C)C)C(=O)N(CCN)CC(N)=O (H-R[Gly(N-(CH2)6NH2)]R[Nva]Y[Dap][hLeu][Gly(N-2-aminoethyl)]-NH2)
6,280,CCC[C@@H]1NC(=O)[C@H](CCCN=C(N)N)NC(=O)CN(C(=O)[C@@H](N)CCCN=C(N)N)CCCCCCNC(=O)NCCCCN(CC(N)=O)C(=O)[C@H](CCC(C)C)NC(=O)[C@H](CN)NC(=O)[C@H](Cc2ccc(O)cc2)NC1=O (H-R[N(6-aminohexyl)Gly]R[Nva]Y[Dap][hLeu][Nlys]-NH2; linker 2-8 via CO)
7,220,CCC[C@H](NC(=O)[C@H](CCCN=C(N)N)NC(=O)CN(CCCCN)C(=O)[C@@H](N)CCCN=C(N)N)C(=O)N[C@@H](Cc1ccc(O)cc1)C(=O)N[C@@H](CN)C(=O)N[C@@H](CCC(C)C)C(=O)N(CCN)CC(N)=O (H-R[Nlys]R[Nva]Y[Dap][hLeu][Gly(N-2-aminoethyl)]-NH2)
8,860,CCC[C@H](NC(=O)[C@H](CCCN=C(N)N)NC(=O)[C@H](CN)NC(=O)[C@@H](N)CCCN=C(N)N)C(=O)N[C@@H](Cc1ccc(O)cc1)C(=O)N[C@@H](CN)C(=O)N[C@@H](CCC(C)C)C(N)=O
9,950,CCC[C@H](NC(=O)[C@H](CCCN=C(N)N)NC(=O)[C@H](CC1CCCCC1)NC(=O)[C@@H](N)CCCN=C(N)N)C(=O)N[C@@H](Cc1ccc(O)cc1)C(=O)N[C@@H](CN)C(=O)N[C@@H](CCC(C)C)C(N)=O (H-R[Cha]R[Nva]Y[Dap][hLeu]-NH2)
10,176,CCC[C@H](NC(=O)[C@H](CCCN=C(N)N)NC(=O)CN(CCN)C(=O)[C@@H](N)CCCN=C(N)N)C(=O)N[C@@H](Cc1ccc(O)cc1)C(=O)N[C@@H](CN)C(=O)N[C@@H](CCC(C)C)C(=O)N(CCCCN)CC(N)=O (H-R[Gly(N-2-aminoethyl)]R[Nva]Y[Dap][hLeu][Nlys]-NH2)
11,590,CCC[C@@H]1NC(=O)[C@H](CCCN=C(N)N)NC(=O)CN(C(=O)[C@@H](N)CCCN=C(N)N)CCCNC(=O)NCCCN(CC(N)=O)C(=O)[C@H](CCC(C)C)NC(=O)[C@H](CN)NC(=O)[C@H](Cc2ccc(O)cc2)NC1=O (H-R[NGly(3-aminopropyl)]R[Nva]Y[Dap][hLeu][NGly(3-aminopropyl)]-NH2; linker 2-8 via CO)
12,160,CCC[C@H](NC(=O)[C@H](CCCN=C(N)N)NC(=O)CN(CCCCCCN)C(=O)[C@@H](N)CCCN=C(N)N)C(=O)N[C@@H](Cc1ccc(O)cc1)C(=O)N[C@@H](CN)C(=O)N[C@@H](CCC(C)C)C(=O)N(CCCCN)CC(N)=O (H-R[Gly(N-(CH2)6NH2)]R[Nva]Y[Dap][hLeu][Nlys]-NH2)

# Molecular target: T1, RAC-alpha serine/threonine-protein kinase
# Experiment: Inhibition of Akt using RPRTSSF peptide and [gamma32]ATP at 0.625 uM by cell-free radioactive assay relative to control
row,inhibition [%],SMILES
1,51,CCC[C@H](NC(=O)[C@H](CCCNC(=N)N)NC(=O)CN(CCCN)C(=O)[C@@H](N)CCCNC(=N)N)C(=O)N[C@@H](Cc1ccc(O)cc1)C(=O)N[C@@H](CN)C(=O)N[C@@H](CCC(C)C)C(=O)N(CCCCCCN)CC(N)=O (H-R[Gly(N(CH2)3NH2)]R[Nva]Y[Dap][hLeu][Gly(N-(CH2)6NH2)]-NH2)
2,42,CCC[C@H](NC(=O)[C@H](CCCNC(=N)N)NC(=O)CN(CCN)C(=O)[C@@H](N)CCCNC(=N)N)C(=O)N[C@@H](Cc1ccc(O)cc1)C(=O)N[C@@H](CN)C(=O)N[C@@H](CCC(C)C)C(=O)N(CCCCCCN)CC(N)=O (H-R[Gly(N-2-aminoethyl)]R[Nva]Y[Dap][hLeu][Gly(N-(CH2)6NH2)]-NH2)
